How the values were obtained:
[1] = Acid dissociation constant was measured; assay type: ADME
Rattus norvegicus [2] = species on record: Rattus norvegicus; assay: CNS activity was measured by the ability to restore the anticonvulsant effect of methazolamide in reserpine treated rats; assay type: functional; parameters: unit not given beside the values
Summary of the method: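 Rats pretreated with reserpine received varying doses of analogue, and the read-out was restoration of methazolamide's anticonvulsant activity. Potency is expressed relative to TRH.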

Rattus norvegicus [3] = assay: Compound was evaluated in vivo for its ability to stimulate release of [125I]-labeled T3 and T4 after administration of varying doses; assay type: functional
Summary of the method: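 Varying doses of analogue were given in vivo, with ¹²⁵I-labeled T₃ and T₄ measured afterwards. Potency is expressed relative to TRH.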

NC(=O)[C@@H]1CCCN1C(=O)[C@H](Cc1c[nH]cn1)NC(=O)[C@@H]1CCCC(=O)N1
pKa [1]: 6.18 | CNS activity (Rattus norvegicus [2]): 4 | Hormonal activity (Rattus norvegicus [3]): 1

NC(=O)[C@@H]1CSCN1C(=O)[C@H](Cc1c[nH]cn1)NC(=O)[C@@H]1CCCC(=O)N1 [listing 1 of 2 here]
pKa [1]: 6.1

NC(=O)[C@@H]1CSCN1C(=O)[C@H](Cc1c[nH]cn1)NC(=O)[C@@H]1CCCC(=O)N1 [listing 2 of 2 here]
CNS activity (Rattus norvegicus [2]): 35 | Hormonal activity (Rattus norvegicus [3]): 1

COC(=O)[C@@H]1CCCCN1C(=O)[C@H](Cc1c[nH]cn1)NC(=O)[C@@H]1CCC(=O)N1 [listing 1 of 2 here]
pKa [1]: 6.18

COC(=O)[C@@H]1CCCCN1C(=O)[C@H](Cc1c[nH]cn1)NC(=O)[C@@H]1CCC(=O)N1 [listing 2 of 2 here]
CNS activity (Rattus norvegicus [2]): 1 | Hormonal activity (Rattus norvegicus [3]): 0.2

COC(=O)[C@@H]1CCCCN1C(=O)[C@H](Cc1c[nH]cn1)NC(=O)[C@@H]1CCCC(=O)N1
CNS activity (Rattus norvegicus [2]): 0.9 | Hormonal activity (Rattus norvegicus [3]): 0.02
